In ChEMBL document CHEMBL1143201 (Bioorg Med Chem, 2008):
Calls of active or inactive are those of the source. No cut-off for these calls is given here.

What was measured:
Type in all cases: cell-based
[1] = biological target: T1, Muscarinic acetylcholine receptor M1 (Homo sapiens, UniProt P11229); experiment: Displacement of [3H]NMS from human muscarinic M1 receptor expressed in CHO cells in continuous presence of radioligand
T1 sequence (P11229 whole entry): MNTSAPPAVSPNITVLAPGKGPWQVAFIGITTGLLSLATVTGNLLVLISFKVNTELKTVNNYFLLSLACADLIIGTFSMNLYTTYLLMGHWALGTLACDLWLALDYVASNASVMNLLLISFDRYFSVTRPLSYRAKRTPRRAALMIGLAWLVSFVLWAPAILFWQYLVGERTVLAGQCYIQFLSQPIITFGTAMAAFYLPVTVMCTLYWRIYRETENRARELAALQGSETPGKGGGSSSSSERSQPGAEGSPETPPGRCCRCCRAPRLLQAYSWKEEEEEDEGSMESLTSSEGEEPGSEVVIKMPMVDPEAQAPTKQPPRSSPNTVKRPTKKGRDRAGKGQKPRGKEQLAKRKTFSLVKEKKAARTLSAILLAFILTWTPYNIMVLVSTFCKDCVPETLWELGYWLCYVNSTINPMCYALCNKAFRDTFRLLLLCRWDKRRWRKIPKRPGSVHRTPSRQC
Procedure, shortened: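 CHO cells stably expressing human M1 receptor, grown in DMEM with 10% bovine calf serum and geneticin, trypsinized 4 days after subculture and washed into Hepes buffer. Cells incubated 1 h at 37 °C with 0.14–0.20 nM [3H]NMS plus increasing analog concentrations. Atropine defined nonspecific binding. Ended by rapid GF/B filtration and ice-cold saline washes, then scintillation counting; pIC50 reported.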

[2] = biological target: T1, Muscarinic acetylcholine receptor M1; experiment: (§1) Displacement of [3H]NMS from human muscarinic M1 receptor expressed in CHO cells by wash-resistant binding method
Procedure, shortened: (§2)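 Human M1-transfected CHO cells in Hepes buffer were preincubated with test ligand. Each wash was a ~50-volume buffer dilution and centrifugation, done three times in all. Washed cells were resuspended, given [3H]NMS, and incubated 1 h at 37 °C. Bound radioactivity was then taken by filtration and scintillation counting; pIC50 derived.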

[3] = biological target: T2, Muscarinic acetylcholine receptor M1 (Homo sapiens) (UniProt P11229); experiment: as §1; procedure, shortened: as §2
T2 sequence (whole entry): T1 sequence (P11229 whole entry)

[4] = biological target: T1, Muscarinic acetylcholine receptor M1; experiment: Displacement of [3H]NMS from human muscarinic M1 receptor expressed in CHO cells at pH 6 in continuous presence of radioligand
Procedure, shortened: (§3)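 CHO cells stably transfected with human M1 gene, grown in DMEM with 10% bovine calf serum and geneticin, harvested by mild trypsinization 4 days after subculture, washed in Hepes medium. Buffer acidified to pH 6.0 or set to pH 8.0. Cells incubated 1 h at 37 °C with 0.14–0.20 nM [3H]NMS plus increasing analog concentrations. Nonspecific binding defined with 10 µM atropine. Filtration, saline washes, scintillation counting; pIC50 derived.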

[5] = biological target: T1, Muscarinic acetylcholine receptor M1; experiment: Displacement of [3H]NMS from human muscarinic M1 receptor expressed in CHO cells at pH 8 in continuous presence of radioligand; procedure, shortened: as §3
[6] = biological target: T2, Muscarinic acetylcholine receptor M1 (Homo sapiens); experiment: (§4) Displacement of [3H]NMS from human muscarinic M1 receptor expressed in CHO cells at pH 6 by wash-resistant binding method
Procedure, shortened: (§5)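 Washout paradigm run in binding buffer acidified to pH 6.0, on CHO cells stably carrying human M1 receptor. After ligand preincubation, cells went through three rounds of ~50-volume dilution plus centrifugation, then resuspension with [3H]NMS for 1 h at 37 °C. Residual bound label was measured by filtration and scintillation counting; pIC50 derived.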

[7] = biological target: T1, Muscarinic acetylcholine receptor M1; experiment: Displacement of [3H]NMS from human muscarinic M1 receptor expressed in CHO cells at pH 8 by wash-resistant binding method
Procedure, shortened: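 Human M1-transfected CHO cells preincubated with increasing analog concentrations in pH 8.0 buffer. Each wash is ~50 vol buffer dilution then centrifugation, done three times in total. Pellet resuspended in buffer with [3H]NMS for 1 h at 37 °C. Bound radioactivity collected by rapid filtration and scintillation counting. Result expressed as pIC50 of residual inhibition.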

[8] = biological target: T1, Muscarinic acetylcholine receptor M1; experiment: as §4; procedure, shortened: as §5

IC50 [1] [nM] | IC50 [2] [nM] | Activity [3] | Structure (SMILES) | other results
1910 | 44700 |  | CN1CCC=C(c2nsnc2OCCCCCN)C1 | 
309 |  | inactive | CN1CCC=C(c2nsnc2OCCCCO)C1 | 
77600 |  | inactive | CN1CCC=C(c2nsnc2OCCCCN)C1 | 
3800 |  | inactive | CN1CCC=C(c2nsnc2OCCCO)C1 | 
7080 |  | inactive | CNCCCCOc1nsnc1C1=CCCN(C)C1 | 
275 | 28800 |  | CN1CCC=C(c2nsnc2OCCCCn2cccc2)C1 | IC50 [4]: 407 nM; IC50 [5]: 219 nM; IC50 [8]: 39800 nM; IC50 [7]: 12000 nM

Second part, the compound before the results:

Structure (SMILES) | IC50 [1] [nM] | IC50 [2] [nM] | Activity [3] | other results
CCCOc1nsnc1C1=CCCN(C)C1 | 52.5 |  | inactive | 
CN1CCC=C(c2nsnc2OCC#Cc2ccccc2)C1 | 37.2 | 2140 |  | 
CN1CCC=C(c2nsnc2OCCCN)C1 | 162 | 14800 |  | 
CN1CCC=C(c2nsnc2OCCCCCCN)C1 | 646 | 3980 |  | 
CN1CCC=C(c2nsnc2OCCN)C1 | 1000 | 110000 |  | 
CCOC(=O)CCCCOc1nsnc1C1=CCCN(C)C1 | 58.9 |  | inactive | 
CN1CCC=C(c2nsnc2OCCO)C1 | 1070 |  | inactive | 
CN1CCC=C(c2nsnc2OCCCCn2ccnc2)C1 | 871 | 52500 |  | IC50 [4]: 2290 nM; IC50 [5]: 871 nM; Activity [6]: inactive; IC50 [7]: 53700 nM
CN1CCC=C(c2nsnc2OCC(=O)O)C1 | 617 |  | inactive | 
CCOc1nsnc1C1=CCCN(C)C1 | 141 |  | inactive | 
